The test system of data set [1] is Candida. Description: Antifungal activity against Candida-mediated vaginal infection in woman at 0.5% treated via intravaginal gels every 12 hrs for 2 days measured post application. Type of data set: functional, organism-based. As to conditions: Vagina. In outline:
(§1)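 Double-blind randomized study. Women self-applied intravaginal gel (warming-gel vehicle) with 0, 0.5 or 5% GML every 12 h for 2 days. Swabs were taken before and just after the first dose and 12 h after the last dose, placed in 1 ml Todd Hewitt broth, serially diluted and plated on chocolate agar (37°C, 7% CO2, up to 3 days). Organisms were identified by colony features as CFU/ml secretions, visit 1 vs visit 2. Detection limit 10^2 CFU/ml.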

Data set [2] is filed under the species Homo sapiens. Description: Toxicity in woman with Gardnerella vaginalis-mediated vaginal infection assessed as adverse events at 5% treated via intravaginal gels every 12 hrs for 2 days measured post application. Type of data set: organism-based, Vagina. Particulars: in vivo, other.
The test system of data set [3] is Lactobacillus. The data set can be described thus: Antibacterial activity against Lactobacillus-mediated vaginal infection in woman assessed as effect on vaginal pH at 5% treated via intravaginal gels every 12 hrs for 2 days measured post application. Type of data set: functional. As to conditions: Vagina. In outline: (§2)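 Women self-applied vaginal gels containing 0, 0.5 or 5% GML in a warming-gel vehicle every 12 h for 2 days. Vaginal pH was measured at visit 1 (before the first dose) and visit 2, and the two visits were compared.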

The test system of data set [4] is Gardnerella vaginalis. The data set can be described thus: Antibacterial activity against Gardnerella vaginalis-mediated vaginal infection in woman at 0.5% treated via intravaginal gels every 12 hrs for 2 days measured post application. Particulars: Vagina. Type of data set: functional, organism-based. In outline:
as §1

The next data set deals with Pichia kudriavzevii. The data set can be described thus: Antifungal activity against Candida krusei assessed as => 3-log drop in number of fungal CFU/ml at 500 ug/ml after 4 to 8 hrs. Type of data set: functional, organism-based. In outline: (§3)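 Candida species (C. albicans SC5314 and clinical isolates, C. glabrata, C. kefyr, C. parapsilosis, C. tropicalis, C. krusei) grown 24 h at 37°C with 200 rpm shaking in 25 ml Todd Hewitt broth with GML at 0, 50, 100 or 500 μg/ml. CFU were counted at time points by serial dilution and plating. Fungicidal was defined as a ≥3-log CFU/ml drop.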

The test system of data set [5] is Lactobacillus. Description: Antibacterial activity against Lactobacillus-mediated vaginal infection in woman assessed as effect on vaginal pH at 0.5% treated via intravaginal gels every 12 hrs for 2 days measured post application. Type of data set: functional. As to conditions: Vagina. Summed up:
as §2

Data set [6] deals with Lactobacillus. The data set can be described thus: Antibacterial activity against Lactobacillus-mediated vaginal infection in woman at 5% treated via intravaginal gels every 12 hrs for 2 days measured post application. Type of data set: functional. Particulars: Vagina. Summed up:
as §1

For data set [7], the system named is Candida albicans. The data set can be described thus: Antifungal activity against Candida albicans SC5314 assessed as => 3-log drop in number of fungal CFU/ml at 100 ug/ml after 4 to 8 hrs. Type of data set: functional, organism-based. In outline:
as §3

In data set [8] the test system is Candida. Description: Antifungal activity against Candida-mediated vaginal infection in woman assessed as effect on vaginal pH at 5% treated via intravaginal gels every 12 hrs for 2 days measured post application. Type of data set: functional, organism-based. Particulars: Vagina. Summed up: as §2
For data set [9], the system named is Candida. Description: Antifungal activity against Candida-mediated vaginal infection in woman at 5% treated via intravaginal gels every 12 hrs for 2 days measured post application. Type of data set: functional, organism-based. Particulars: Vagina. Summed up:
as §1

The test system of the next data set is Kluyveromyces marxianus. The data set can be described thus: Antifungal activity against Candida pseudotropicalis kefyr assessed as => 3-log drop in number of fungal CFU/ml at 100 ug/ml after 4 to 8 hrs. Type of data set: functional, organism-based. Summed up: as §3
Data set [10] deals with Lactobacillus. Description: Antibacterial activity against Lactobacillus-mediated vaginal infection in woman at 0.5% treated via intravaginal gels every 12 hrs for 2 days measured post application. Type of data set: functional. As to conditions: Vagina. In outline: as §1
Data set [11] is filed under the species Homo sapiens. Description: Toxicity in woman with Candida-mediated vaginal infection assessed as adverse events at 5% treated via intravaginal gels every 12 hrs for 2 days measured post application. Type of data set: organism-based, Vagina. As to conditions: in vivo, other.
Data set [12] is filed under the species Homo sapiens. The data set can be described thus: Toxicity in woman with vaginal infection assessed as adverse events at 5% treated via intravaginal gels every 12 hrs for 2 days measured post application. Particulars: in vivo, other.
Data set [13] concerns Candida albicans. The data set can be described thus: Antifungal activity against Candida albicans SC5314 clinical isolate at 100 ug/ml after 24 hrs. Type of data set: functional, organism-based. In outline:
as §3

In data set [14] the test system is Gardnerella vaginalis. Description: Antibacterial activity against Gardnerella vaginalis-mediated vaginal infection in woman assessed as effect on vaginal pH at 0.5% treated via intravaginal gels every 12 hrs for 2 days measured post application. Type of data set: functional, organism-based. As to conditions: Vagina. Summed up: as §2
Data set [15] has as its system Candida. Description: Antifungal activity against Candida-mediated vaginal infection in woman assessed as effect on vaginal pH at 0.5% treated via intravaginal gels every 12 hrs for 2 days measured post application. Type of data set: functional, organism-based. Particulars: Vagina. In outline:
as §2

Data set [16] deals with Gardnerella vaginalis. The data set can be described thus: Antibacterial activity against Gardnerella vaginalis-mediated vaginal infection in woman at 5% treated via intravaginal gels every 12 hrs for 2 days measured post application. Type of data set: functional, organism-based. As to conditions: Vagina. In outline: as §1
The next data set relates to Candida parapsilosis. The data set can be described thus: Antifungal activity against Candida parapsilosis assessed as => 3-log drop in number of fungal CFU/ml at 500 ug/ml after 4 to 8 hrs. Type of data set: functional, organism-based. In outline: as §3
Data set [17] relates to Gardnerella vaginalis. Description: Antibacterial activity against Gardnerella vaginalis-mediated vaginal infection in woman assessed as effect on vaginal pH at 5% treated via intravaginal gels every 12 hrs for 2 days measured post application. Type of data set: functional, organism-based. As to conditions: Vagina. Summed up:
as §2

A further data set deals with Candida tropicalis. Description: Antifungal activity against Candida tropicalis assessed as => 3-log drop in number of fungal CFU/ml at 500 ug/ml after 4 to 8 hrs. Type of data set: functional, organism-based. Summed up:
as §3

Data set [18] concerns Gardnerella vaginalis. Description: Antibacterial activity against Gardnerella vaginalis assessed as => 3-log drop in number of fungal CFU/ml at 1 to 10 ug/ml after 24 hrs. Type of data set: functional, organism-based.
The next data set deals with Nakaseomyces glabratus. Description: Antifungal activity against Candida glabrata assessed as => 3-log drop in number of fungal CFU/ml at 500 ug/ml after 4 to 8 hrs. Type of data set: functional, organism-based. Summed up:
as §3

Activity calls are given as the source filed them.

As for `CCCCCCCCCCCC(=O)OCC(O)CO` (stereo not drawn) [GLYCEROL MONOLAURATE], the result in the data set on Candida [1], in the data set with Gardnerella vaginalis [4], in the data set with Pichia kudriavzevii, with Candida albicans [7], in the data set on Candida [9] and in the data set with Kluyveromyces marxianus was Active. Also, the result in the data set on Candida albicans [13], in the data set on Gardnerella vaginalis [16], in the data set with Candida parapsilosis, in the data set with Candida tropicalis, with Gardnerella vaginalis [18] and in the data set on Nakaseomyces glabratus was Active. Besides, the Activity entry in the data set listed under Homo sapiens [2], in the data set filed under Homo sapiens [11] and in the data set listed under Homo sapiens [12] was “Non-toxic” throughout. Further, the result in the data set on Lactobacillus [3], in the data set on Lactobacillus [5], in the data set with Lactobacillus [6], with Candida [8], in the data set with Lactobacillus [10] and with Gardnerella vaginalis [14] was inactive. Further, the result in the data set on Candida [15] and in the data set with Gardnerella vaginalis [17] was inactive.

The record behind these values is ChEMBL document CHEMBL1240373, “Glycerol monolaurate inhibits Candida and Gardnerella vaginalis in vitro and in vivo but not Lactobacillus” (Antimicrob Agents Chemother, 2010).
